In ChEMBL document CHEMBL1275565, “Minimal effects of ritonavir and efavirenz on the pharmacokinetics of raltegravir” (Antimicrob Agents Chemother, 2008):

Experiments:
Assay type in all cases: ADME, organism-based
[1] = Terminal half life in HIV-negative human at 400 mg, po administered as single dose; details: in vivo, read-out: beta t1/2 (converted)
Outline: (§1)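 Healthy male volunteers; plasma raltegravir measured by validated reverse-phase HPLC-MS/MS (LLOQ 2 ng/ml, linear 2 to 1,000 ng/ml) and converted to nM. Each subject's profile was fit to a biexponential model (weighting 1/(predicted concentration)², Gauss-Newton minimization), with α-phase onset set by inspection. Phase t1/2 = ln(2)/α or β. Median differences were estimated by Hodges-Lehman with 90% CI.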

[2] = AUC (0 to infinity) in HIV-negative human at 400 mg, po administered as single dose; parameters: dose 400 mg, time infinity, route oral; details: plasma
Outline: (§2)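 Period 1 of two crossover studies in healthy male volunteers: single 400 mg oral raltegravir alone. Plasma sampled 0–72 h postdose and assayed by validated reverse-phase HPLC-MS/MS (LLOQ 2 ng/ml, linear to 1,000 ng/ml), converted to nM (MW 444.4). Cmax by inspection; C12h from the nominal 12 h sample; AUC0–∞ by linear/log trapezoidal plus extrapolation from the last concentration/β.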

[3] = Cmax in HIV-negative human at 400 mg, po administered as single dose followed by 4 days wash out period followed by […] coadministered with compound at 400 mg, po on day 14; parameters: dose 400 mg, route oral; details: in vivo
[4] = Trough plasma concentration at 12 hrs in HIV-negative human at 400 mg, po administered as single dose followed by 4 days wash out period followed by efavirenz dosing at 600 mg, po bid for 14 days coadministered with compound at 400 mg, po on day 12; details: in the assay text read “po qd for 14 days” for “po bid for 14 days”, read-out: Cmin
Outline: (§3)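 Efavirenz 600 mg orally once daily at bedtime for 14 days, with a single 400 mg oral raltegravir (double-blind vs placebo) alongside on day 12. Healthy males, all doses taken fasted. Plasma sampled at 0–72 h postdose as in the ritonavir study, but at 36 h instead of 32 h, and quantified by HPLC-MS/MS. Cmax by inspection; C12h at nominal 12 h; AUC0–∞ by linear/log trapezoidal plus extrapolation.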

[5] = Tmax in HIV-negative human at 400 mg, po administered as single dose followed by 4 days wash out period followed by […] coadministered with compound at 400 mg, po on day 14; details: in vivo
[6] = Terminal half life in HIV-negative human at 400 mg, po administered as single dose followed by 4 days wash out period followed by efavirenz dosing at 600 mg, po bid for 14 days coadministered with compound at 400 mg, po on day 12; details: in vivo, in the assay text read “po qd for 14 days” for “po bid for 14 days”, read-out: beta t1/2 (converted); outline: as §1
[7] = AUC (0 to infinity) in HIV-negative human at 400 mg, po administered as single dose followed by 4 days wash out period followed by […] coadministered with compound at 400 mg, po on day 14; parameters: dose 400 mg, time infinity, route oral; details: plasma
[8] = Cmax in HIV-negative human at 400 mg, po administered as single dose followed by 4 days wash out period followed by efavirenz dosing at 600 mg, po bid for 14 days coadministered with compound at 400 mg, po on day 12; parameters: dose 400 mg, route oral; details: in vivo, in the assay text read “po qd for 14 days” for “po bid for 14 days”; outline: as §3
[9] = Cmax in HIV-negative human at 400 mg, po administered as single dose; parameters: dose 400 mg, route oral; details: in vivo; outline: as §2
[10] = Primary phase half life in HIV-negative human at 400 mg, po administered as single dose; details: in vivo, read-out: alphat1/2 (converted); outline: as §1
[11] = AUC (0 to infinity) in HIV-negative human at 400 mg, po administered as single dose followed by 4 days wash out period followed by efavirenz dosing at 600 mg, po bid for 14 days coadministered with compound at 400 mg, po on day 12; parameters: dose 400 mg, route oral, time infinity; details: plasma, in the assay text read “po qd for 14 days” for “po bid for 14 days”; outline: as §3
[12] = Trough plasma concentration at 12 hrs in HIV-negative human at 400 mg, po administered as single dose; details: read-out: Cmin; outline: as §2
[13] = Terminal half life in HIV-negative human at 400 mg, po administered as single dose followed by 4 days wash out period followed by ritonavir dosing at 100 mg, po bid for 16 days coadministered with compound at 400 mg, po on day 14; details: in vivo, read-out: beta t1/2 (converted); outline: as §1
[14] = Trough plasma concentration at 12 hrs in HIV-negative human at 400 mg, po administered as single dose followed by 4 days wash out period followed by ritonavir dosing at 100 mg, po bid […] coadministered with compound at 400 mg, po on day 14; details: read-out: Cmin
Outline: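 In healthy young males, ritonavir 100 mg twice daily for 14 days, with a single 400 mg oral raltegravir (double-blind vs placebo) given with the morning dose on day 14. All doses followed a moderate-fat meal. Cmax and Tmax by inspection at nominal times; C12h from the 12 h sample; AUC0–∞ by trapezoidal sum plus extrapolation.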

[15] = Primary phase half life in HIV-negative human at 400 mg, po administered as single dose followed by 4 days wash out period followed by efavirenz dosing at 600 mg, po bid for 14 days coadministered with compound at 400 mg, po on day 12; details: in vivo, in the assay text read “po qd for 14 days” for “po bid for 14 days”, read-out: alphat1/2 (converted); outline: as §1
[16] = Primary phase half life in HIV-negative human at 400 mg, po administered as single dose followed by 4 days wash out period followed by ritonavir dosing at 100 mg, po bid for 16 days coadministered with compound at 400 mg, po on day 14; details: in vivo, read-out: alphat1/2 (converted); outline: as §1

- half-life [1]: 10.8 h
- AUC(0-inf) [2]: 22.9 µM·h
- Cmax [3]: 7.23 µM
- concentration at 12 h [4]: 0.0625 µM
- Tmax [5]: 2 h
- half-life [6]: 9.1 h
- AUC(0-inf) [7]: 19.3 µM·h
- Cmax [8]: 6.45 µM
- Cmax [9]: 9.57 µM
- half-life [10]: 0.98 h
- AUC(0-inf) [11]: 18.1 µM·h
- concentration at 12 h [12]: 0.0771 µM
- half-life [13]: 10 h
- concentration at 12 h [14]: 0.0765 µM
- half-life [15]: 0.95 h
- half-life [16]: 0.97 h
Compound: Cc1nnc(C(=O)NC(C)(C)c2nc(C(=O)NCc3ccc(F)cc3)c(O)c(=O)n2C)o1 [RALTEGRAVIR]
